Measured values reported in ChEMBL document CHEMBL4138150, “Quinoline derivatives bearing pyrazole moiety: Synthesis and biological evaluation as possible antibacterial and antifungal agents” (2018).
≈ marks a conversion by molar mass, not a printed value.

Legend:
Format in all cases: functional
Aspergillus clavatus [1] = test: Antimicrobial activity against Aspergillus clavatus RCMB 02593 assessed as diameter of zone inhibition at 5 mg/ml after 72 hrs by agar well diffusion assay; details: RCMB 02593, 72 h, read-out: DIZ
In short: (§1)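 Fungi (1 x10^6 CFU/mL, 100 µL) were spread on Sabouraud dextrose agar. 10 mm wells were loaded with 100 µL of test solution at 5 mg/mL in DMSO, or amphotericin B standard at 1 mg/mL. A DMSO negative control was included. Plates were incubated 72 h at 28 °C. Inhibition zone diameter (mm) was recorded as the average of triplicate runs.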

Klebsiella pneumoniae [2] = test: Antimicrobial activity against Klebsiella pneumoniae RCMB 010093 assessed as diameter of zone inhibition at 5 mg/ml after 24 hrs by agar well diffusion assay; details: RCMB 010093, 24 h, read-out: DIZ
In short: (§2)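 Agar well diffusion: 100 µL of 1 x10^8 CFU/mL bacteria was spread on nutrient agar. 10 mm wells received 100 µL of compound at 5 mg/mL in DMSO, or ampicillin or gentamycin standards at 1 mg/mL. DMSO served as negative control. Plates were incubated 24 h at 37 °C. Inhibition zone diameter (mm) was measured as the mean of triplicates.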

[3] = tested on: Staphylococcus epidermidis; test: Antimicrobial activity against Staphylococcus epidermidis RCMB 010024 assessed as diameter of zone inhibition at 5 mg/ml after 24 hrs by agar well diffusion assay; details: RCMB 010024, 24 h, read-out: DIZ; in short: as §2
Aspergillus fumigatus [4] = test: Antimicrobial activity against Aspergillus fumigatus RCMB 02564 assessed as diameter of zone inhibition at 5 mg/ml after 72 hrs by agar well diffusion assay; details: RCMB 02564, 72 h, read-out: DIZ; in short: as §1
Staphylococcus aureus [5] = test: Antimicrobial activity against Staphylococcus aureus RCMB 010027 assessed as diameter of zone inhibition at 5 mg/ml after 24 hrs by agar well diffusion assay; details: RCMB 010027, 24 h, read-out: DIZ; in short: as §2
Bacillus subtilis [6] = test: Antimicrobial activity against Bacillus subtilis RCMB 010063 assessed as diameter of zone inhibition at 5 mg/ml after 24 hrs by agar well diffusion assay; details: RCMB 010063, 24 h, read-out: DIZ; in short: as §2
Proteus vulgaris [7] = test: Antimicrobial activity against Proteus vulgaris RCMB 010085 assessed as diameter of zone inhibition at 5 mg/ml after 24 hrs by agar well diffusion assay; details: RCMB 010085, 24 h, read-out: DIZ; in short: as §2
Candida albicans [8] = test: Antimicrobial activity against Candida albicans RCMB 05035 assessed as diameter of zone inhibition at 5 mg/ml after 72 hrs by agar well diffusion assay; details: RCMB 05035, 72 h, read-out: DIZ; in short: as §1
Shigella flexneri [9] = test: Antimicrobial activity against Shigella flexneri RCMB 0100542 assessed as diameter of zone inhibition at 5 mg/ml after 24 hrs by agar well diffusion assay; details: RCMB 0100542, 24 h, read-out: DIZ; in short: as §2
[10] = tested on: Staphylococcus epidermidis; test: Antimicrobial activity against Staphylococcus epidermidis RCMB 010024 after overnight incubation by macro-tube dilution technique
In short: (§3)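 Macro-tube twofold dilution following NCCLS guidance, run in nutrient broth. The first tube held 10 mg compound in 2.0 mL DMSO and was serially halved 1:1 into 1.0 mL broth through tube 14; tube 15 was the control. The inoculum was suspended to turbidity in 5.0 mL broth, 0.2 mL was diluted into 40 mL, and 1.0 mL was added per tube. Tubes were incubated overnight at 37 °C. MIC was the lowest concentration with no growth.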

Shigella flexneri [11] = test: Antimicrobial activity against Shigella flexneri RCMB 0100542 after overnight incubation by macro-tube dilution technique; in short: as §3
Candida albicans [12] = test: Antimicrobial activity against Candida albicans RCMB 05035 after 72 hrs by macro-tube dilution technique; details: RCMB 05035, 72 h
In short: (§4)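 Twofold macro-tube dilution following NCCLS guidance, run in malt extract broth. 10 mg compound in 2.0 mL DMSO in tube 1 was serially diluted 1:1 through tube 14 into 1.0 mL broth; tube 15 was the control. Culture was suspended to turbidity in 5.0 mL broth, 0.2 mL was diluted into 40 mL, and 1.0 mL was added per tube. Incubation was 72 h at 30 °C. MIC was the lowest concentration with no growth.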

Staphylococcus aureus [13] = test: Antimicrobial activity against Staphylococcus aureus RCMB 010027 after overnight incubation by macro-tube dilution technique; in short: as §3
Proteus vulgaris [14] = test: Antimicrobial activity against Proteus vulgaris RCMB 010085 after overnight incubation by macro-tube dilution technique; in short: as §3
Aspergillus clavatus [15] = test: Antimicrobial activity against Aspergillus clavatus RCMB 02593 after 72 hrs by macro-tube dilution technique; details: RCMB 02593, 72 h; in short: as §4
Aspergillus fumigatus [16] = test: Antimicrobial activity against Aspergillus fumigatus RCMB 02564 after 72 hrs by macro-tube dilution technique; details: RCMB 02564, 72 h; in short: as §4
Klebsiella pneumoniae [17] = test: Antimicrobial activity against Klebsiella pneumoniae RCMB 010093 after overnight incubation by macro-tube dilution technique; in short: as §3
Bacillus subtilis [18] = test: Antimicrobial activity against Bacillus subtilis RCMB 010063 after overnight incubation by macro-tube dilution technique; in short: as §3
Proteus vulgaris [19] = test: Potency index, ratio of Gentamycin IC50 to compound IC50 for Proteus vulgaris RCMB 010085

| Compound | MIC [10] [µg/mL] | MIC (Shigella flexneri [11]) [µg/mL] | MIC (Candida albicans [12]) [µg/mL] | MIC (Staphylococcus aureus [13]) [µg/mL] | MIC (Proteus vulgaris [14]) [µg/mL] | MIC (Aspergillus clavatus [15]) [µg/mL] | MIC (Aspergillus fumigatus [16]) [µg/mL] | MIC (Klebsiella pneumoniae [17]) [µg/mL] | MIC (Bacillus subtilis [18]) [µg/mL] | zone of inhibition at 5000 µg/mL (Aspergillus clavatus [1]) [mm] | zone of inhibition at 5000 µg/mL (Klebsiella pneumoniae [2]) [mm] | zone of inhibition at 5000 µg/mL [3] [mm] | zone of inhibition at 5000 µg/mL (Aspergillus fumigatus [4]) [mm] | zone of inhibition at 5000 µg/mL (Staphylococcus aureus [5]) [mm] | zone of inhibition at 5000 µg/mL (Bacillus subtilis [6]) [mm] | zone of inhibition at 5000 µg/mL (Proteus vulgaris [7]) [mm] | zone of inhibition at 5000 µg/mL (Candida albicans [8]) [mm] | zone of inhibition at 5000 µg/mL (Shigella flexneri [9]) [mm] | Ratio (Proteus vulgaris [19]) |
| --- | --- | --- | --- | --- | --- | --- | --- | --- | --- | --- | --- | --- | --- | --- | --- | --- | --- | --- | --- |
| Clc1ccccc1C1CC(c2ccc(Oc3ccc4ccccc4n3)cc2)=NN1c1ccccc1 (centres undefined) |  |  |  |  |  |  |  |  |  | 0 | 13.3 | 0 | 12.3 | 14.8 | 16.4 | 12.4 | 9.3 | 0 |  |
| COc1ccc(C2CC(c3ccc(Oc4ccc5ccccc5n4)cc3)=NN2)cc1 (centres undefined) |  |  |  |  |  |  |  |  |  | 14.2 | 16.2 | 14.6 | 13.5 | 13.1 | 13.7 | 14.3 | 12.1 | 14.3 |  |
| COc1ccc(C(=O)/C=C/c2ccc(Oc3ccc4ccccc4n3)cc2)cc1 |  |  |  |  |  |  |  |  |  | 11.5 | 7.2 | 10.6 | 10.7 | 8.7 | 0 | 0 | 0 | 0 |  |
| COc1ccc(C2=NNC(c3ccc(Oc4ccc5ccccc5n4)cc3)C2)cc1 (centres undefined) |  |  |  |  |  |  |  |  |  | 12.8 | 0 | 18.6 | 15.6 | 16.2 | 19.4 | 16.2 | 11.6 | 15.4 |  |
| COc1ccc(C2=NN(c3ccccc3)C(c3ccc(Oc4ccc5ccccc5n4)cc3)C2)cc1 (centres undefined) |  |  |  |  |  |  |  |  |  | 14.5 | 15.9 | 13.1 | 16.2 | 12.1 | 0 | 13.5 | 11.6 | 14.4 |  |
| CSc1nn(-c2ccc3ccccc3n2)c(N)c1C#N |  |  |  |  |  |  |  |  |  | 15.9 | 15.3 | 16.2 | 15.7 | 18.9 | 19.8 | 12.3 | 16.8 | 16.2 |  |
| Clc1ccccc1C1CC(c2ccc(Oc3ccc4ccccc4n3)cc2)=NN1 (centres undefined) | 0.97 (≈ 2.43 µM) | 1.95 (≈ 4.88 µM) | 1.95 (≈ 4.88 µM) | 0.97 (≈ 2.43 µM) | 0.97 (≈ 2.43 µM) | 15.6 (≈ 39.1 µM) | 7.81 (≈ 19.5 µM) | 1.95 (≈ 4.88 µM) | 1.95 (≈ 4.88 µM) | 17.5 | 22.8 | 25.3 | 21.4 | 23.9 | 24.2 | 23.6 | 18.5 | 23.6 | 2 |
| N#Cc1c(-c2cccc(Cl)c2)nn(-c2ccc3ccccc3n2)c1N |  |  |  |  |  |  |  |  |  | 13.2 | 0 | 11.6 | 12.3 | 10.3 | 13.3 | 0 | 15.2 | 0 |  |

Continued, in another order:

| MIC [10] [µg/mL] | MIC (Shigella flexneri [11]) [µg/mL] | MIC (Candida albicans [12]) [µg/mL] | MIC (Staphylococcus aureus [13]) [µg/mL] | MIC (Proteus vulgaris [14]) [µg/mL] | MIC (Aspergillus clavatus [15]) [µg/mL] | MIC (Aspergillus fumigatus [16]) [µg/mL] | MIC (Klebsiella pneumoniae [17]) [µg/mL] | MIC (Bacillus subtilis [18]) [µg/mL] | Compound | zone of inhibition at 5000 µg/mL (Aspergillus clavatus [1]) [mm] | zone of inhibition at 5000 µg/mL (Klebsiella pneumoniae [2]) [mm] | zone of inhibition at 5000 µg/mL [3] [mm] | zone of inhibition at 5000 µg/mL (Aspergillus fumigatus [4]) [mm] | zone of inhibition at 5000 µg/mL (Staphylococcus aureus [5]) [mm] | zone of inhibition at 5000 µg/mL (Bacillus subtilis [6]) [mm] | zone of inhibition at 5000 µg/mL (Proteus vulgaris [7]) [mm] | zone of inhibition at 5000 µg/mL (Candida albicans [8]) [mm] | zone of inhibition at 5000 µg/mL (Shigella flexneri [9]) [mm] | Ratio (Proteus vulgaris [19]) |
| --- | --- | --- | --- | --- | --- | --- | --- | --- | --- | --- | --- | --- | --- | --- | --- | --- | --- | --- | --- |
| 0.98 (≈ 2.43 µM) | 7.81 (≈ 19.4 µM) | 0.49 (≈ 1.21 µM) | 1.95 (≈ 4.83 µM) | 31.2 (≈ 77.4 µM) | 7.81 (≈ 19.4 µM) | 0.98 (≈ 2.43 µM) | 7.81 (≈ 19.4 µM) | 0.49 (≈ 1.21 µM) | Cc1ccc(-c2nn(-c3ccccc3)cc2/C=N/Nc2ccc3ccccc3n2)cc1 | 18.3 | 17.6 | 20.7 | 20.5 | 20.3 | 22.4 | 16.2 | 22.1 | 18.3 |  |
|  |  | 1.95 (≈ 5.94 µM) |  |  | 7.81 (≈ 23.8 µM) | 7.81 (≈ 23.8 µM) |  |  | CCOC(=O)c1c(SC)nn(-c2ccc3ccccc3n2)c1N | 19.3 | 0 | 17.8 | 18.7 | 15.8 | 19.8 | 0 | 20.3 | 0 |  |
| 3.9 (≈ 10 µM) | 7.81 (≈ 20.1 µM) | 7.81 (≈ 20.1 µM) | 3.9 (≈ 10 µM) | 7.81 (≈ 20.1 µM) | 15.6 (≈ 40.1 µM) | 7.81 (≈ 20.1 µM) | 3.9 (≈ 10 µM) | 1.97 (≈ 5.06 µM) | C(=N\Nc1ccc2ccccc2n1)/c1cn(-c2ccccc2)nc1-c1ccccc1 | 18.4 | 21.2 | 23.4 | 17.5 | 22.2 | 23.2 | 20.2 | 19.6 | 20.1 |  |
| 3.9 (≈ 9.2 µM) | 3.9 (≈ 9.2 µM) | 3.9 (≈ 9.2 µM) | 0.97 (≈ 2.29 µM) | 3.9 (≈ 9.2 µM) | 7.81 (≈ 18.4 µM) | 15.6 (≈ 36.9 µM) | 3.9 (≈ 9.2 µM) | 0.97 (≈ 2.29 µM) | Clc1ccc(-c2nn(-c3ccccc3)cc2/C=N/Nc2ccc3ccccc3n2)cc1 | 19.8 | 22.9 | 25.7 | 21.5 | 24.5 | 27.6 | 21.4 | 24.9 | 21.8 |  |
| 15.6 (≈ 52.7 µM) | 15.6 (≈ 52.7 µM) | 1.95 (≈ 6.58 µM) | 1.95 (≈ 6.58 µM) | 125 (≈ 422 µM) | 3.9 (≈ 13.2 µM) | 31.2 (≈ 105 µM) | 31.2 (≈ 105 µM) | 1.95 (≈ 6.58 µM) | CCOC(=O)c1c(C)nn(-c2ccc3ccccc3n2)c1N | 18.6 | 15.9 | 17.3 | 16.3 | 20.3 | 20.2 | 13.6 | 19.8 | 16.8 |  |
| 0.98 (≈ 3.93 µM) | 31.2 (≈ 125 µM) | 1.95 (≈ 7.82 µM) | 3.9 (≈ 15.6 µM) | 500 (≈ 2010 µM) | 7.8 (≈ 31.3 µM) | 15.6 (≈ 62.7 µM) | 31.2 (≈ 125 µM) | 0.98 (≈ 3.93 µM) | Cc1nn(-c2ccc3ccccc3n2)c(N)c1C#N | 18.3 | 15.7 | 20.6 | 16.8 | 19.2 | 20.9 | 11.6 | 20.4 | 15.9 |  |
